Inhibition data for ten molecules are collected here from PubChem BioAssay AID540295 (The Scripps Research Institute Molecular Screening Center, 2011).

The campaign covered roughly 360,000 compounds. About 1,700 (0.47%) were called active. The entries come from a sample that favours actives as a whole. Values without a mark were called inactive.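 The calls were made as follows: active = inhibition above its plate's cutoff, the mean of tested wells on that plate plus 3 SD (cut at about 29% in these data); inactive = the rest.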

In the experiment the target is Melanocortin receptor 4 (Homo sapiens) (UniProt P32245). Briefly: MC4R antagonists of cAMP signaling, primary screen, cell-based, TR-FRET, antagonist arm of biased-ligand search (AID 540295).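 Also: 0% = Melanotan II alone and 100% = Melanotan II plus saturating MCL0020.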 Conditions: MC4R-expressing cells, MTII-stimulated cAMP, LANCE TR-FRET; at 6.5 µM; active compounds read high. The method, boiled down: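 Assay system: human MC4R-expressing U2OS cells; reagent: Melanotan II stimulation of cells; dosing: 6.5 µM single dose; timing: compound 30 min, challenge 1 h, detection 1 h; signal: TR-FRET cAMP assay; replicates: one well per compound, no replicates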
Chain of Melanocortin receptor 4 (Homo sapiens) (P32245 whole entry, looked up): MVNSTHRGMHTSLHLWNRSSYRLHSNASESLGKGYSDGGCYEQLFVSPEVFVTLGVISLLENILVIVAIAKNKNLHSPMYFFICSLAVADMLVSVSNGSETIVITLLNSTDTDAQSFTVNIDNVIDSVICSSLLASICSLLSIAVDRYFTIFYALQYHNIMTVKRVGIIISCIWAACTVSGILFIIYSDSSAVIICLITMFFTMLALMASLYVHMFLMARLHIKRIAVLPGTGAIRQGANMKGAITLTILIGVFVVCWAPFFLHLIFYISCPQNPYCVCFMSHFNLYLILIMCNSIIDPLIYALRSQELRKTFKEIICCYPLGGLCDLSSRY
In general terms: TR-FRET usually uses a lanthanide donor and a delayed reading to cut background.
For orientation: inhibition means the change of the read-out against control, counted positive when it falls. For `COc1cccc(N2C(=O)NC(=O)/C(=C\c3ccc([N+](=O)[O-])s3)C2=O)c1`, the inhibition was 28.6% (active).
Consider `c1ccc(CCNC2CCCCCC2)cc1`, for which the inhibition is 17.4%.
On to `Cc1cccc(N2C(=O)NC(=O)/C(=C\c3cnn(-c4ccccc4)c3)C2=O)c1`, for which the inhibition is 35.2% (active).
The figure for `CC(=O)c1c(O)n(C2CCCCCC2)c(=O)[nH]c1=O` is 2.26%; for `O=C(N/N=C/c1c(O)n(C2CC2)c(=S)[nH]c1=O)c1ccccc1Cl` it is 20.1%.
For `O=C(NC(=S)N1C[C@H]2C[C@H](C1)c1cccc(=O)n1C2)c1ccc(F)cc1`, the inhibition is 7.13%.
For the molecule `CC(C)c1c(CN(C)C(C)Cc2ccccc2)n(C)n(-c2ccccc2)c1=O` (stereo not given), the inhibition was 10.7%.
For the molecule `CCN1CCN(c2ccc([N+](=O)[O-])cc2C#N)CC1`, the inhibition is -10.7%.
In the case of `Cc1c(C(=O)O)cccc1-n1c(C)cc(/C=C2\C(=O)NC(=O)N(c3ccc4c(c3)OCO4)C2=O)c1C`, the inhibition was 5.16%.
The figure for `COc1cc(OC)cc(C2(C#N)CCN(C)CC2)c1` is 17%.
